Measurements from ChEMBL document CHEMBL4351026, “Antifungal activity, mode of action variability, and subcellular distribution of coumarin-based antifungal azoles” (Eur J Med Chem, 2019).
In brackets after ≈: the same amount, converted by molar mass. Activity calls are given as the source filed them. The calls are words filed in the database; no cut-off is given here.

Assays:
Nakaseomyces glabratus [1] = test: Antifungal activity against Candida glabrata ATCC 2001 assessed as reduction in fungal cell growth incubated for 24 hrs by MTT based broth double dilution method; format: functional; conditions: ATCC 2001, 24 h
Outline: (§1)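 Broth double-dilution in Casitone broth. Starter cultures were grown 24 or 48 h at 37 °C, 5% CO₂, diluted 1:100, and added to serial two-fold dilutions at 64 to 0.007 µg/mL. Final inoculum was 5 x 10^4 to 5 x 10^5 CFU/mL; DMSO was 0.0012–1.3%. Plates were incubated at 37 °C, 5% CO₂, then MTT was added for 2 h. MIC followed CLSI M27-A3. Triplicates, two independent experiments.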

Nakaseomyces glabratus [2] = test: Antifungal activity against Candida glabrata 192 assessed as reduction in fungal cell growth incubated for 24 hrs by MTT based broth double dilution method; format: functional; conditions: Nakaseomyces glabratus, 192, 24 h; outline: as §1
Candida albicans [3] = test: Antifungal activity against Candida albicans SN152 assessed as reduction in fungal cell growth incubated for 24 hrs by MTT based broth double dilution method; format: functional; conditions: SN152, 24 h; outline: as §1
Nakaseomyces glabratus [4] = test: Antifungal activity against Candida glabrata ATCC 66032 assessed as reduction in fungal cell growth incubated for 24 hrs by MTT based broth double dilution method; format: functional; conditions: ATCC 66032, 24 h; outline: as §1
Candida parapsilosis [5] = test: Antifungal activity against Candida parapsilosis ATCC 22019 assessed as reduction in fungal cell growth incubated for 24 hrs by MTT based broth double dilution method; format: functional; conditions: Lodderomyces parapsilosis, ATCC 22019, 24 h; outline: as §1
Candida parapsilosis [6] = test: Antifungal activity against Candida parapsilosis ATCC 90018 assessed as reduction in fungal cell growth incubated for 24 hrs by MTT based broth double dilution method; format: functional; conditions: Lodderomyces parapsilosis, ATCC 90018, 24 h; outline: as §1
Candida albicans [7] = test: Antifungal activity against Candida albicans ATCC 90028 assessed as reduction in fungal cell growth incubated for 24 hrs by MTT based broth double dilution method; format: functional; conditions: ATCC 90028, 24 h; outline: as §1
[8] = test system: Meyerozyma guilliermondii; test: Antifungal activity against Candida guilliermondii T-47 assessed as reduction in fungal cell growth incubated for 24 hrs by MTT based broth double dilution method; format: functional; conditions: T-47, 24 h; outline: as §1
Candida dubliniensis = test: Antifungal activity against Candida dubliniensis T-99 assessed as reduction in fungal cell growth incubated for 24 hrs by MTT based broth double dilution method; format: functional; conditions: T-99, 24 h; outline: as §1
Candida albicans [9] = test: Antifungal activity against Candida albicans P-87 assessed as reduction in fungal cell growth incubated for 24 hrs by MTT based broth double dilution method; format: functional; conditions: P-87, 24 h; outline: as §1
Nakaseomyces glabratus [10] = test: Antifungal activity against Candida glabrata ATCC 66032 assessed as reduction in fungal cell growth incubated for 48 hrs by MTT based broth double dilution method; format: functional; conditions: ATCC 66032, 48 h; outline: as §1
Candida albicans [11] = test: Antifungal activity against Candida albicans SN152 assessed as reduction in fungal cell growth incubated for 48 hrs by MTT based broth double dilution method; format: functional; conditions: SN152, 48 h; outline: as §1
Cytochrome P450 3A4 = Cytochrome P450 3A4 (Homo sapiens, UniProt P08684); test: Inhibition of recombinant human CYP3A4 using Luciferin-PPXE as substrate preincubated for 10 mins followed by NADPH addition measured after 15 mins by luminometric method; format: ADME
Chain of Cytochrome P450 3A4 (P08684 whole entry): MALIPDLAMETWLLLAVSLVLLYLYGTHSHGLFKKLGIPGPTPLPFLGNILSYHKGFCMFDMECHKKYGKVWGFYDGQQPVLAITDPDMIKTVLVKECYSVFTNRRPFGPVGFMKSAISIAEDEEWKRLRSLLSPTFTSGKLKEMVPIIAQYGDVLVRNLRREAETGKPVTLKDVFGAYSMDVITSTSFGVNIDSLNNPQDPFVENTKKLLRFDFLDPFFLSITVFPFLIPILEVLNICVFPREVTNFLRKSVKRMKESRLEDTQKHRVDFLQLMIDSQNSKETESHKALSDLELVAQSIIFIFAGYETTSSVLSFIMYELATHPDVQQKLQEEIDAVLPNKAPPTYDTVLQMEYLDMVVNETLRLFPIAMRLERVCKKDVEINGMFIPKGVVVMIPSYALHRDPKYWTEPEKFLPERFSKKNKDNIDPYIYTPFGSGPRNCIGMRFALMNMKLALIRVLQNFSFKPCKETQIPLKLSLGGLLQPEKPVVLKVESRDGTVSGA
Outline: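 P450-Glo luminescent assay, Luciferin-PPXE substrate. Compound was mixed with membranes containing recombinant human CYP3A4; controls were vehicle with membranes lacking CYP3A4. After 10 min preincubation at 37 °C, NADPH regeneration reagent was added and the mixture kept 15 min at 37 °C. Luciferin detection reagent stopped the reaction; after 20 min at room temperature, luminescence was read. Duplicates.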

Nakaseomyces glabratus [12] = test: Antifungal activity against Candida glabrata 192 assessed as reduction in fungal cell growth incubated for 48 hrs by MTT based broth double dilution method; format: functional; conditions: Nakaseomyces glabratus, 192, 48 h; outline: as §1
Candida albicans [13] = test: Antifungal activity against Candida albicans ATCC 90028 assessed as reduction in fungal cell growth incubated for 48 hrs by MTT based broth double dilution method; format: functional; conditions: ATCC 90028, 48 h; outline: as §1
HEK-293T = test: Cytotoxicity against human HEK293T cells assessed as reduction in cell viability at 5 to 50 uM incubated for 24 hrs by XTT assay; format: cell-based
Outline: (§2)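 HEK-293T were grown in DMEM with 10% FBS; HepG2 in RPMI with 15% FBS; both at 37 °C, 5% CO₂. Cells (4000 HepG2 or 7000 HEK-293T per well) were seeded on poly-D-lysine wells. After 24 h the medium was renewed and compounds added at 5–50 µM from 1 mM stocks in 10% DMSO/0.3% Tween/PBS. After 24 h more, XTT was added for 2 h at 37 °C; absorbance was read at 475 nm against 660 nm reference.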

[14] = Cytotoxicity against human HEK293T cells assessed as reduction in cell viability at 5 to 50 uM incubated for 24 hrs by XTT assay relative to control; format: cell-based, HEK-293T; conditions: HEK293T cells, read-out: INH
Outline: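 HEK-293T cells were grown in DMEM with 10% FBS, 1% NEAA, 1% pyruvate and pen-strep-nystatin at 37 °C and 5% CO2. 7000 cells/well were seeded on poly-D-lysine-coated wells. After 24 h the medium was renewed and compounds were added at 5–50 µM from 1 mM stocks in 10% DMSO/0.3% Tween/PBS. After 24 h, XTT was added for 2 h at 37 °C, with absorbance read at 475 nm (reference 660 nm).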

HepG2 = test: Cytotoxicity against human HepG2 cells assessed as reduction in cell viability at 5 to 50 uM incubated for 24 hrs by XTT assay; format: cell-based; conditions: hepg2, 24 h; outline: as §2
Candida albicans [15] = test: Antifungal activity against ERG11/ERG3 knocked out Candida albicans SN152 assessed as zone of inhibition at 25 ug […] by disk diffusion method; format: functional, organism-based
[16] = Cytotoxicity against human HepG2 cells assessed as reduction in cell viability at 5 to 50 uM incubated for 24 hrs by XTT assay relative to control; format: cell-based; conditions: read-out: INH
Outline: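 HepG2 cells were maintained in RPMI with 15% FBS, 1% NEAA, 1% pyruvate and pen-strep-nystatin at 37 °C and 5% CO2. 4000 cells/well were plated on poly-D-lysine coating and given fresh medium after 24 h. Compounds were dosed at 5–50 µM from 1 mM stocks in 10% DMSO/0.3% Tween/PBS and incubated 24 h. Viability was read by XTT (2 h, 37 °C) at 475 nm against 660 nm.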

Candida albicans [17] = test: Antifungal activity against Candida albicans SN152 assessed as zone inhibition at 25 ug incubated for 24 hrs by disk diffusion method; format: functional, organism-based
Outline: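 Strains were streaked on YPD agar and grown at 30 °C: 24 h for parental SN152, 48 h for the erg11ΔΔ erg3ΔΔ mutant. Colonies were suspended in PBS and adjusted to OD 0.02 (SN152) or 0.03 (mutant), then spread on Casitone plates. A 6-mm disk loaded with 25 µg compound was placed centrally. Plates were incubated at 30 °C and photographed after 24 h.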

Compound | MIC (Nakaseomyces glabratus [1]) [µg/mL] | MIC (Nakaseomyces glabratus [2]) [µg/mL] | MIC (Candida albicans [3]) [µg/mL] | MIC (Nakaseomyces glabratus [4]) [µg/mL] | MIC (Candida parapsilosis [5]) [µg/mL] | MIC (Candida parapsilosis [6]) [µg/mL] | MIC (Candida albicans [7]) [µg/mL] | MIC [8] [µg/mL] | MIC (Candida dubliniensis) [µg/mL] | MIC (Candida albicans [9]) [µg/mL] | MIC (Nakaseomyces glabratus [10]) [µg/mL] | MIC (Candida albicans [11]) [µg/mL] | MIC (Nakaseomyces glabratus [12]) [µg/mL] | MIC (Candida albicans [13]) [µg/mL] | further results
O=C(NCC(O)(Cn1cncn1)c1ccc(F)cc1F)c1cc2ccc(O)cc2oc1=O (racemic) | 64 (≈ 145 µM) | > 64 | > 64 | > 64 | > 64 | > 64 | 64 (≈ 145 µM) | > 64 | > 64 | 64 (≈ 145 µM) |  |  |  |  | 
CCC(CC)Oc1ccc2cc(C(=O)NCC(O)(Cn3cncn3)c3ccc(F)cc3F)c(=O)oc2c1 (racemic) | 32 (≈ 62.4 µM) | 4 (≈ 7.8 µM) | 0.25 (≈ 0.488 µM) | > 64 | 2 (≈ 3.9 µM) | 0.5 (≈ 0.976 µM) | 0.125 (≈ 0.244 µM) | 2 (≈ 3.9 µM) | 2 (≈ 3.9 µM) | 0.125 (≈ 0.244 µM) | > 64 | 0.5 (≈ 0.976 µM) | 8 (≈ 15.6 µM) | 0.5 (≈ 0.976 µM) | IC50 (Cytochrome P450 3A4): ≥ 2.5 µM
CC(=O)N1CCN(c2ccc(OCC3COC(Cn4ccnc4)(c4ccc(Cl)cc4Cl)O3)cc2)CC1 (racemic) [KETOCONAZOLE] | 1 (≈ 1.88 µM) | 0.06 (≈ 0.113 µM) | 0.007 (≈ 0.0132 µM) | 1 (≈ 1.88 µM) | 0.007 (≈ 0.0132 µM) | 0.007 (≈ 0.0132 µM) | 0.007 (≈ 0.0132 µM) | 0.007 (≈ 0.0132 µM) | 0.007 (≈ 0.0132 µM) | 0.007 (≈ 0.0132 µM) | 4 (≈ 7.53 µM) | 0.007 (≈ 0.0132 µM) | 0.125 (≈ 0.235 µM) | 0.007 (≈ 0.0132 µM) | Activity (HEK-293T): Toxic; cytotoxicity at 24 h, up to 50 µM [14]: < 40%; Activity (HepG2): Toxic; inhibition zone (IZ) (Candida albicans [15]): Active; cytotoxicity at 24 h, up to 50 µM [16]: < 40%; inhibition zone (IZ) (Candida albicans [17]): Active
O=C(NCC(O)(Cn1cncn1)c1ccc(F)cc1F)c1cc2ccccc2oc1=O (racemic) | 4 (≈ 9.38 µM) | 1 (≈ 2.35 µM) | 0.25 (≈ 0.586 µM) | 1 (≈ 2.35 µM) | 2 (≈ 4.69 µM) | 0.25 (≈ 0.586 µM) | 0.25 (≈ 0.586 µM) | 1 (≈ 2.35 µM) | 0.5 (≈ 1.17 µM) | 0.125 (≈ 0.293 µM) |  |  |  |  | 
Clc1ccccc1C(c1ccccc1)(c1ccccc1)n1ccnc1 [CLOTRIMAZOLE] | 0.5 (≈ 1.45 µM) | 0.06 (≈ 0.174 µM) | 0.007 (≈ 0.0203 µM) |  | 0.007 (≈ 0.0203 µM) | 0.007 (≈ 0.0203 µM) | 0.007 (≈ 0.0203 µM) | 0.007 (≈ 0.0203 µM) | 0.007 (≈ 0.0203 µM) | 0.007 (≈ 0.0203 µM) |  | 0.007 (≈ 0.0203 µM) | 0.25 (≈ 0.725 µM) | 0.007 (≈ 0.0203 µM) | 
COc1ccc2cc(C(=O)NCC(O)(Cn3cncn3)c3ccc(F)cc3F)c(=O)[nH]c2c1 (racemic) | > 64 | > 64 | 4 (≈ 8.78 µM) | > 64 | > 64 | 2 (≈ 4.39 µM) | 1 (≈ 2.2 µM) | > 64 | > 64 | 2 (≈ 4.39 µM) |  |  |  |  | 
